{"source": "ChEMBL document CHEMBL1144984", "about": "“Synthesis and antibacterial activity of pyrroloaryl-substituted oxazolidinones” (2003)", "type_in_all_cases": "functional", "key": {"Enterococcus faecium": {"system": "Enterococcus faecium", "test": "Minimum inhibitory concentration against vancomycin resistant Enterococcus faecium OC 3312", "method_in_brief": "(§1)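 Broth microdilution per NCCLS methods; MIC read as the lowest compound concentration inhibiting visible growth. Linezolid run as standard. Strains from a four-strain Gram-positive screening panel: S. aureus OC 2878 is methicillin-resistant, E. faecium OC 3312 is vancomycin-resistant.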"}, "Staphylococcus aureus [1]": {"system": "Staphylococcus aureus", "test": "Minimum inhibitory concentration against methicillin resistant Staphylococcus aureus OC 2878", "method_in_brief": "as §1"}, "Mus musculus [2]": {"system": "Mus musculus", "test": "Effective dose of compound after oral administration in murine model infected with Staphylococcus aureus OC4172 (Smith) was determined", "method_in_brief": "(§2)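 Murine model of lethal systemic infection, with compound given orally. ED50 is the dose protecting 50% of mice from death, expressed in mg/kg/day.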"}, "Staphylococcus aureus [3]": {"system": "Staphylococcus aureus", "test": "Minimum inhibitory concentration against Staphylococcus aureus broth", "method_in_brief": "(§3)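 Broth microdilution MIC run by National Committee for Clinical Laboratory Standards methods, with linezolid as standard. MIC is the lowest compound concentration inhibiting visible growth.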"}, "Enterococcus faecalis": {"system": "Enterococcus faecalis", "test": "Minimum inhibitory concentration against Enterococcus faecalis ATTCC 29212", "method_in_brief": "as §3"}, "Staphylococcus aureus [4]": {"system": "Staphylococcus aureus", "test": "Minimum inhibitory concentration against Staphylococcus aureus OC 4172 in precense of 50% mouse serum", "method_in_brief": "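Broth microdilution MIC against S. aureus OC 4172 (Smith, methicillin-susceptible) with 50% mouse serum in the medium, to gauge protein binding or serum inactivation. Run by NCCLS methods with linezolid as standard. MIC is the lowest concentration inhibiting visible growth.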"}, "Mus musculus [5]": {"system": "Mus musculus", "test": "Effective dose of compound after oral administration in mice with Staphylococcus aureus OC4172 (Smith) was determined", "method_in_brief": "as §2"}}, "data": [{"smiles": "CC(=O)NC[C@H]1CN(c2ccc(N3CCOCC3)c(F)c2)C(=O)O1", "note": "[LINEZOLID]", "values": [{"measurement": "MIC", "setting": "Enterococcus faecium", "result": 2, "unit": "µg/mL"}, {"measurement": "MIC", "setting": "Staphylococcus aureus [1]", "result": 1, "unit": "µg/mL"}, {"measurement": "ED50", "setting": "Mus musculus [2]", "result": 8, "unit": "mg/kg/day"}]}, {"smiles": "CC(=O)NC[C@H]1CN(c2ccc(N3Cc4cccnc4C3=O)c(F)c2)C(=O)O1", "values": [{"measurement": "MIC", "setting": "Enterococcus faecium", "result": 8, "unit": "µg/mL"}, {"measurement": "MIC", "setting": "Staphylococcus aureus [1]", "result": 8, "unit": "µg/mL"}, {"measurement": "MIC", "setting": "Staphylococcus aureus [3]", "result": 8, "unit": "µg/mL"}, {"measurement": "MIC", "setting": "Enterococcus faecalis", "result": 32, "unit": "µg/mL"}, {"measurement": "MIC", "setting": "Staphylococcus aureus [4]", "result": 8, "unit": "µg/mL"}]}, {"smiles": "CC(=O)NC[C@H]1CN(c2ccc(N3C(=O)c4ccccc4C3=O)c(F)c2)C(=O)O1", "values": [{"measurement": "MIC", "setting": "Enterococcus faecium", "result": 32, "unit": "µg/mL"}, {"measurement": "MIC", "setting": "Staphylococcus aureus [1]", "result": 16, "unit": "µg/mL"}, {"measurement": "MIC", "setting": "Staphylococcus aureus [3]", "result": 32, "unit": "µg/mL"}, {"measurement": "MIC", "setting": "Enterococcus faecalis", "result": 64, "unit": "µg/mL"}, {"measurement": "MIC", "setting": "Staphylococcus aureus [4]", "result": 128, "unit": "µg/mL"}]}, {"smiles": "CC(=O)NC[C@H]1CN(c2ccc(-n3cc4cccnc4c3)c(F)c2)C(=O)O1", "values": [{"measurement": "MIC", "setting": "Enterococcus faecium", "result": 1, "unit": "µg/mL"}, {"measurement": "MIC", "setting": "Staphylococcus aureus [1]", "result": 0.5, "unit": "µg/mL"}, {"measurement": "MIC", "setting": "Staphylococcus aureus [3]", "result": 1, "unit": "µg/mL"}, {"measurement": "MIC", "setting": "Enterococcus faecalis", "result": 1, "unit": "µg/mL"}, {"measurement": "MIC", "setting": "Staphylococcus aureus [4]", "result": 2, "unit": "µg/mL"}]}, {"smiles": "CC(=O)NC[C@H]1CN(c2ccc(N3Cc4ncccc4C3=O)c(F)c2)C(=O)O1", "values": [{"measurement": "MIC", "setting": "Enterococcus faecium", "result": 8, "unit": "µg/mL"}, {"measurement": "MIC", "setting": "Staphylococcus aureus [1]", "result": 4, "unit": "µg/mL"}, {"measurement": "MIC", "setting": "Staphylococcus aureus [3]", "result": 16, "unit": "µg/mL"}, {"measurement": "MIC", "setting": "Enterococcus faecalis", "result": 16, "unit": "µg/mL"}, {"measurement": "MIC", "setting": "Staphylococcus aureus [4]", "result": 8, "unit": "µg/mL"}]}, {"smiles": "CC(=O)NC[C@H]1CN(c2ccc(N3C(=O)c4cccnc4C3=O)c(F)c2)C(=O)O1", "values": [{"measurement": "MIC", "setting": "Enterococcus faecium", "result": "> 128", "unit": "µg/mL"}, {"measurement": "MIC", "setting": "Staphylococcus aureus [3]", "result": "> 128", "unit": "µg/mL"}, {"measurement": "MIC", "setting": "Enterococcus faecalis", "result": "> 128", "unit": "µg/mL"}, {"measurement": "MIC", "setting": "Staphylococcus aureus [4]", "result": "> 128", "unit": "µg/mL"}]}, {"smiles": "CCN(Cc1cccnc1)c1ccc(N2C[C@H](CNC(C)=O)OC2=O)cc1F", "values": [{"measurement": "MIC", "setting": "Enterococcus faecium", "result": 16, "unit": "µg/mL"}, {"measurement": "MIC", "setting": "Staphylococcus aureus [1]", "result": 8, "unit": "µg/mL"}, {"measurement": "MIC", "setting": "Staphylococcus aureus [3]", "result": 16, "unit": "µg/mL"}, {"measurement": "MIC", "setting": "Enterococcus faecalis", "result": 16, "unit": "µg/mL"}, {"measurement": "MIC", "setting": "Staphylococcus aureus [4]", "result": 32, "unit": "µg/mL"}]}, {"smiles": "CC(=O)NC[C@H]1CN(c2ccc(N3Cc4ccccc4C3=O)c(F)c2)C(=O)O1", "values": [{"measurement": "MIC", "setting": "Enterococcus faecium", "result": 8, "unit": "µg/mL"}, {"measurement": "MIC", "setting": "Staphylococcus aureus [1]", "result": 4, "unit": "µg/mL"}, {"measurement": "MIC", "setting": "Staphylococcus aureus [3]", "result": 4, "unit": "µg/mL"}, {"measurement": "MIC", "setting": "Enterococcus faecalis", "result": 8, "unit": "µg/mL"}, {"measurement": "MIC", "setting": "Staphylococcus aureus [4]", "result": 16, "unit": "µg/mL"}]}, {"smiles": "CC(=O)NC[C@H]1CN(c2ccc(N3Cc4ccccc4C3)c(F)c2)C(=O)O1", "values": [{"measurement": "MIC", "setting": "Enterococcus faecium", "result": 4, "unit": "µg/mL"}, {"measurement": "MIC", "setting": "Staphylococcus aureus [1]", "result": 1, "unit": "µg/mL"}, {"measurement": "MIC", "setting": "Staphylococcus aureus [3]", "result": 4, "unit": "µg/mL"}, {"measurement": "MIC", "setting": "Enterococcus faecalis", "result": 4, "unit": "µg/mL"}, {"measurement": "MIC", "setting": "Staphylococcus aureus [4]", "result": 16, "unit": "µg/mL"}, {"measurement": "ED50", "setting": "Mus musculus [5]", "result": "> 80", "unit": "mg/kg/day"}]}, {"smiles": "CC(=O)NC[C@H]1CN(c2ccc(N3C(=O)c4ccncc4C3=O)c(F)c2)C(=O)O1", "values": [{"measurement": "MIC", "setting": "Enterococcus faecium", "result": "> 128", "unit": "µg/mL"}, {"measurement": "MIC", "setting": "Staphylococcus aureus [3]", "result": "> 128", "unit": "µg/mL"}, {"measurement": "MIC", "setting": "Enterococcus faecalis", "result": "> 128", "unit": "µg/mL"}, {"measurement": "MIC", "setting": "Staphylococcus aureus [4]", "result": "> 128", "unit": "µg/mL"}]}, {"smiles": "CC(=O)NC[C@H]1CN(c2ccc(-n3cc4cncnc4c3)c(F)c2)C(=O)O1", "values": [{"measurement": "MIC", "setting": "Enterococcus faecium", "result": 0.5, "unit": "µg/mL"}, {"measurement": "MIC", "setting": "Staphylococcus aureus [1]", "result": 1, "unit": "µg/mL"}, {"measurement": "MIC", "setting": "Staphylococcus aureus [3]", "result": 1, "unit": "µg/mL"}, {"measurement": "MIC", "setting": "Enterococcus faecalis", "result": 1, "unit": "µg/mL"}, {"measurement": "MIC", "setting": "Staphylococcus aureus [4]", "result": 2, "unit": "µg/mL"}]}, {"smiles": "CC(=O)NC[C@H]1CN(c2ccc(-n3cc4ccncc4c3)c(F)c2)C(=O)O1", "values": [{"measurement": "MIC", "setting": "Enterococcus faecium", "result": 0.5, "unit": "µg/mL"}, {"measurement": "MIC", "setting": "Staphylococcus aureus [1]", "result": 0.5, "unit": "µg/mL"}, {"measurement": "MIC", "setting": "Staphylococcus aureus [3]", "result": 0.5, "unit": "µg/mL"}, {"measurement": "MIC", "setting": "Enterococcus faecalis", "result": 1, "unit": "µg/mL"}, {"measurement": "MIC", "setting": "Staphylococcus aureus [4]", "result": 1, "unit": "µg/mL"}]}, {"smiles": "CC(=O)NC[C@H]1CN(c2ccc(N3Cc4ccncc4C3)c(F)c2)C(=O)O1", "values": [{"measurement": "MIC", "setting": "Enterococcus faecium", "result": 1, "unit": "µg/mL"}, {"measurement": "MIC", "setting": "Staphylococcus aureus [1]", "result": 0.5, "unit": "µg/mL"}, {"measurement": "MIC", "setting": "Staphylococcus aureus [3]", "result": 1, "unit": "µg/mL"}, {"measurement": "MIC", "setting": "Enterococcus faecalis", "result": 1, "unit": "µg/mL"}, {"measurement": "MIC", "setting": "Staphylococcus aureus [4]", "result": 1, "unit": "µg/mL"}]}, {"smiles": "CC(=O)NC[C@H]1CN(c2ccc(N3Cc4cccnc4C3)c(F)c2)C(=O)O1", "values": [{"measurement": "MIC", "setting": "Enterococcus faecium", "result": 0.5, "unit": "µg/mL"}, {"measurement": "MIC", "setting": "Staphylococcus aureus [1]", "result": 0.25, "unit": "µg/mL"}, {"measurement": "MIC", "setting": "Staphylococcus aureus [3]", "result": 0.5, "unit": "µg/mL"}, {"measurement": "MIC", "setting": "Enterococcus faecalis", "result": 0.5, "unit": "µg/mL"}, {"measurement": "MIC", "setting": "Staphylococcus aureus [4]", "result": 1, "unit": "µg/mL"}]}, {"smiles": "CC(=O)NC[C@H]1CN(c2ccc(N3Cc4cncnc4C3)c(F)c2)C(=O)O1", "values": [{"measurement": "MIC", "setting": "Enterococcus faecium", "result": 1, "unit": "µg/mL"}, {"measurement": "MIC", "setting": "Staphylococcus aureus [1]", "result": 1, "unit": "µg/mL"}, {"measurement": "MIC", "setting": "Staphylococcus aureus [3]", "result": 1, "unit": "µg/mL"}, {"measurement": "MIC", "setting": "Enterococcus faecalis", "result": 2, "unit": "µg/mL"}, {"measurement": "MIC", "setting": "Staphylococcus aureus [4]", "result": 2, "unit": "µg/mL"}]}, {"smiles": "CCN(Cc1ccccn1)c1ccc(N2C[C@H](CNC(C)=O)OC2=O)cc1F", "values": [{"measurement": "MIC", "setting": "Enterococcus faecium", "result": "> 128", "unit": "µg/mL"}, {"measurement": "MIC", "setting": "Staphylococcus aureus [3]", "result": "> 128", "unit": "µg/mL"}, {"measurement": "MIC", "setting": "Enterococcus faecalis", "result": "> 128", "unit": "µg/mL"}, {"measurement": "MIC", "setting": "Staphylococcus aureus [4]", "result": "> 128", "unit": "µg/mL"}]}]}
